Reference: PMC3517974 (ChemMedChem, 2009)

Experiments:
[1] = type: in vitro ADME, rat; settings: for log kplasma: hydrolysis constant in rat plasma
[2] = In vitro stability in rat liver S9 fraction with NADPH-regenerating system; type: in vitro ADME; settings: for log kS9: hydrolysis constant in rat liver S9 fraction
How it was run: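 S9 came from male Wistar rat liver (250–300 g), perfused with ice-cold 0.15 M KCl, homogenized 20% w/v in 0.01 M PBS pH 7.4, and spun at 9,000g. It was preincubated 5 min at 37 °C with NADPH-regenerating system (2 mM NADP+, 10 mM G6P, 0.4 U/mL G6PDH, 5 mM MgCl2), 2 mg/mL protein. Test compound was added at 1 µM (1% DMSO). Aliquots were acetonitrile-quenched and analyzed by RP-HPLC; t1/2 from pseudo-first-order constants, mean±SD of three.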

Row | Compound | t1/2,inhib in rat plasma ([1]; coincubation with esterase inhibitor paraoxon 1 mM) [h] | log kplasma [1] | log kS9 [2] | half-life at 1 μM ([2]; male, Wistar, rat, liver S9 fraction, pH 7.4, half-life in rat liver S9 fraction, in vitro oxidative metabolism) [h] | stability in rat liver S9 relative to regio isomer 1 [2] [fold]
1 | O=C(NC1CCCCC1)Oc1cccc(-c2ccccc2)c1 [Compound 1] | 2.38 | −1.79 | −0.94 |  | 
2 | CCCCNC(=O)Oc1ccc(OCc2ccccc2)cc1 [Compound 8, n-Butylcarbamic acid 4-benzyloxyphenyl ester] |  | −2.68 | −1.00 |  | 
3 | NC(=O)c1cccc(-c2cccc(OC(=O)NC3CCCCC3)c2)c1 [Compound 9, cyclohexylcarbamic acid 3′-carbamoylbiphenyl-3-yl ester] |  | −1.68 | −1.93 | ~1 | 
4 | O=C(NC1CCCCC1)Oc1ccc(-c2ccccc2)cc1 [Compound 12, Cyclohexylcarbamic acid biphenyl-4-yl ester] |  | −1.50 | −1.44 |  | 3
5 | O=C(NC1CCCCC1)Oc1ccc2ccccc2c1 [Compound 13, Cyclohexylcarbamic acid naphthalen-2-yl ester] |  | −1.57 | −0.86 |  | 
